Experimental findings from ChEMBL document CHEMBL2203015, “Synthesis and biological evaluation of 5-aryloxypyrazole derivatives bearing a rhodanine-3-aromatic acid as potential antimicrobial agents” (Bioorg Med Chem Lett, 2012) are described below.

Converted amounts (≈) assume the structure as drawn. The source made the active and inactive calls. The calls are words filed in the database; no cut-off is given here. Bounds are passed on as bounds.

For data set [1], the system named is Staphylococcus aureus. Kind of data set: Antibacterial activity against quinolone-resistant Staphylococcus aureus CCARM 3519 at 64 ug/ml incubated for 24 hrs serial dilution method. It is filed as functional, organism-based.
Data set [2] deals with Staphylococcus aureus. Put plainly: Antibacterial activity against quinolone-resistant Staphylococcus aureus CCARM 3505 at 64 ug/ml incubated for 24 hrs serial dilution method. The data set is classed as functional, organism-based.
In data set [3] the test system is Staphylococcus aureus. Put plainly: Antibacterial activity against multidrug-resistant Staphylococcus aureus CCARM 3506 at 64 ug/ml incubated for 24 hrs serial dilution method. It is filed as functional, organism-based.
Data set [4] relates to Staphylococcus aureus. Put plainly: Antibacterial activity against multidrug-resistant Staphylococcus aureus CCARM 3167 at 64 ug/ml incubated for 24 hrs serial dilution method. The data set is classed as functional, organism-based.
In data set [5] the test system is Escherichia coli. Put plainly: Antibacterial activity against Escherichia coli 1356 at 64 ug/ml incubated for 24 hrs serial dilution method. It is filed as functional, organism-based.
The subject of data set [6] is Staphylococcus aureus. Kind of data set: Antibacterial activity against Staphylococcus aureus KCTC 503 at 64 ug/ml incubated for 24 hrs serial dilution method. It is filed as functional, organism-based.
For data set [7], the system named is Staphylococcus aureus. Put plainly: Antibacterial activity against Staphylococcus aureus KCTC 209 at 64 ug/ml incubated for 24 hrs serial dilution method. The data set is classed as functional, organism-based.
In data set [8] the test system is Staphylococcus aureus. Kind of data set: Antibacterial activity against Staphylococcus aureus RN 4220 at 64 ug/ml incubated for 24 hrs serial dilution method. The data set is classed as functional, organism-based.
For data set [9], the system named is Staphylococcus aureus. Kind of data set: Potency index, ratio of MIC for oxacillin to MIC for compound against quinolone-resistant Staphylococcus aureus CCARM 3505 incubated for 24 hrs serial dilution method. It is filed as functional.
Data set [10] concerns Staphylococcus aureus. Put plainly: Potency index, ratio of MIC for oxacillin to MIC for compound against quinolone-resistant Staphylococcus aureus CCARM 3519 incubated for 24 hrs serial dilution method. The data set is classed as functional.
Data set [11] has as its system Staphylococcus aureus. Put plainly: Potency index, ratio of MIC for oxacillin to MIC for compound against multidrug-resistant Staphylococcus aureus CCARM 3506 incubated for 24 hrs serial dilution method. The data set is classed as functional.
Data set [12] deals with Staphylococcus aureus. Put plainly: Potency index, ratio of MIC for oxacillin to MIC for compound against multidrug-resistant Staphylococcus aureus CCARM 3167 incubated for 24 hrs serial dilution method. The data set is classed as functional.
For data set [13], the system named is Staphylococcus aureus. Put plainly: Potency index, ratio of MIC for norfloxacin to MIC for compound against quinolone-resistant Staphylococcus aureus CCARM 3519 incubated for 24 hrs serial dilution method. The data set is classed as functional.
In data set [14] the test system is Staphylococcus aureus. Kind of data set: Potency index, ratio of MIC for norfloxacin to MIC for compound against quinolone-resistant Staphylococcus aureus CCARM 3505 incubated for 24 hrs serial dilution method. It is filed as functional.
Data set [15] relates to Staphylococcus aureus. Put plainly: Potency index, ratio of MIC for norfloxacin to MIC for compound against multidrug-resistant Staphylococcus aureus CCARM 3506 incubated for 24 hrs serial dilution method. The data set is classed as functional.
Data set [16] deals with Staphylococcus aureus. Put plainly: Potency index, ratio of MIC for norfloxacin to MIC for compound against multidrug-resistant Staphylococcus aureus CCARM 3167 incubated for 24 hrs serial dilution method. It is filed as functional.
Data set [17] concerns Staphylococcus aureus. Kind of data set: Antibacterial activity against quinolone-resistant Staphylococcus aureus CCARM 3519 incubated for 24 hrs serial dilution method. Conditions: CCARM 3519, 24 h. The data set is classed as functional.
Data set [18] has as its system Staphylococcus aureus. Kind of data set: Antibacterial activity against quinolone-resistant Staphylococcus aureus CCARM 3505 incubated for 24 hrs serial dilution method. It is filed as functional. To be noted: CCARM 3505, 24 h.
Data set [19] has as its system Staphylococcus aureus. Kind of data set: Antibacterial activity against multidrug-resistant Staphylococcus aureus CCARM 3506 incubated for 24 hrs serial dilution method. It is filed as functional. Conditions: CCARM 3506, 24 h.
Data set [20] deals with Staphylococcus aureus. Put plainly: Antibacterial activity against multidrug-resistant Staphylococcus aureus CCARM 3167 incubated for 24 hrs serial dilution method. To be noted: CCARM 3167, 24 h. The data set is classed as functional.
Data set [21] concerns Escherichia coli. Kind of data set: Antibacterial activity against Escherichia coli 1356 incubated for 24 hrs serial dilution method. It is filed as functional. Conditions: Escherichia coli, 1356, 24 h.
For data set [22], the system named is Staphylococcus aureus. Kind of data set: Antibacterial activity against Staphylococcus aureus KCTC 503 incubated for 24 hrs serial dilution method. It is filed as functional. To be noted: KCTC 503, 24 h.
Data set [23] has as its system Staphylococcus aureus. Kind of data set: Antibacterial activity against Staphylococcus aureus KCTC 209 incubated for 24 hrs serial dilution method. The data set is classed as functional. To be noted: KCTC 209, 24 h.
For data set [24], the system named is Staphylococcus aureus. Kind of data set: Antibacterial activity against Staphylococcus aureus RN 4220 incubated for 24 hrs serial dilution method. The data set is classed as functional. Conditions: RN 4220, 24 h.
The subject of data set [25] is HeLa. Kind of data set: Toxicity against human HeLa cells at 2 ug/ml incubated for 48 hrs by MTT assay. The data set is classed as cell-based. The method, boiled down: (§1)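 HeLa cells kept in DMEM with 10% FBS and penicillin-streptomycin (100 U/mL) at 37 °C, 5% CO₂, split with 0.25% trypsin at 80–90% confluence. After 3 passages, about 1 × 10⁴ cells per well were seeded and left overnight to attach. Compound exposure 48 h. MTT (5 mg/mL in PBS) added for 4 h, formazan dissolved in DMSO, OD read at 570 nm.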

In data set [26] the test system is HeLa. Put plainly: Toxicity against human HeLa cells at 1 ug/ml incubated for 48 hrs by MTT assay. The data set is classed as cell-based. The method in brief:
as §1

Data set [27] in a line: Toxicity against human HeLa cells incubated for 48 hrs by MTT assay. It is filed as cell-based. Conditions: read-out: IC50. The method in brief: as §1

Consider `Cc1ccccc1Oc1c(C=O)c(C)nn1-c1ccccc1`, for which the result in [1], in data set [2], in data set [3], in [4], in data set [5] and in data set [6] was inactive. The outcome in [7] and in data set [8] was inactive.

As to `Cc1nn(-c2ccccc2)c(Oc2ccc(Cl)cc2)c1C=O`, the result in data set [1], in data set [2], in data set [3], in data set [4], in [5] and in data set [6] was inactive. The result in [7] and in [8] was inactive.

Consider `Cc1ccc(Oc2c(/C=C3\SC(=S)N([C@@H](Cc4c[nH]c5ccccc45)C(=O)O)C3=O)c(C)nn2-c2ccccc2)c(C)c1`, for which the Ratio in data set [9] is given as 64; in data set [10] it was 64; in data set [11], 64; in data set [12] it was 64; in data set [13], 4; in data set [14], 4. Also, the Ratio in [15] and in data set [16] was 4 each time. Moreover, the minimal inhibitory concentration (MIC) in [17] was 1 µg/mL (≈ 1.64 µM); in data set [18], 1 µg/mL (≈ 1.64 µM); in data set [19] it was 1 µg/mL (≈ 1.64 µM); in [20] it was 1 µg/mL (≈ 1.64 µM); in data set [21], over 64 µg/mL; in [22], over 64 µg/mL. For the same compound, the MIC in data set [23] was over 64 µg/mL; in data set [24] it was 2 µg/mL (≈ 3.29 µM).

As to `Cc1nn(-c2ccccc2)c(Oc2cccc(Cl)c2)c1C=O`, the outcome in data set [1], in data set [2], in data set [3], in [4], in data set [5] and in data set [6] was inactive. In addition, the result in data set [7] and in data set [8] was inactive.

Regarding `Cc1nn(-c2ccccc2)c(Oc2c(Cl)cccc2Cl)c1C=O`, the result in data set [1], in data set [2], in data set [3], in data set [4], in [5] and in data set [6] was inactive. Also, the result in data set [7] and in data set [8] was inactive.

As to `Cc1nn(-c2ccccc2)c(Oc2ccccc2Cl)c1C=O`, the result in data set [1], in [2], in [3], in data set [4], in data set [5] and in data set [6] was inactive. The result in [7] and in data set [8] was inactive.

On to `Cc1ccc(Oc2c(C=O)c(C)nn2-c2ccccc2)cc1`, for which the outcome in data set [1], in data set [2], in data set [3], in data set [4], in data set [5] and in data set [6] was inactive. Further, the result in data set [7] and in data set [8] was inactive.

With `Cc1nn(-c2ccccc2)c(Oc2ccc(F)cc2)c1C=O`, the outcome in [1], in data set [2], in data set [3], in data set [4], in [5] and in data set [6] was inactive. Moreover, the outcome in [7] and in [8] was inactive.

As for `Cc1nn(-c2ccccc2)c(Oc2cccc(C(F)(F)F)c2)c1C=O`, the result in data set [1], in data set [2], in data set [3], in [4], in data set [5] and in data set [6] was inactive. The result in data set [7] and in data set [8] was inactive.

`Cc1nn(-c2ccccc2)c(Oc2ccc(Cl)cc2Cl)c1/C=C1\SC(=S)N([C@@H](Cc2c[nH]c3ccccc23)C(=O)O)C1=O`: the Activity entry in data set [25] and in data set [26] was “Non-toxic” each time. Further, the Ratio in data set [9] was 64; in data set [10], 64; in data set [11] it was 64; in data set [12], 64; in data set [13], 4; in data set [14], 4. For the same compound, the Ratio in data set [15] and in data set [16] was 4 each time. Further, in [27], the IC50 at 48 h worked out at 5.76 µg/mL (≈ 8.87 µM). The MIC in data set [17] was 1 µg/mL (≈ 1.54 µM); in [18] it was 1 µg/mL (≈ 1.54 µM); in data set [19], 1 µg/mL (≈ 1.54 µM); in data set [20] it was 1 µg/mL (≈ 1.54 µM); in data set [21], over 64 µg/mL; in data set [22], over 64 µg/mL. For the same compound, the MIC in data set [23] was over 64 µg/mL; in [24], 2 µg/mL (≈ 3.08 µM).

As for `Cc1ccc(Oc2c(C=O)c(C)nn2-c2ccccc2)c(C)c1`, the result in data set [1], in data set [2], in [3], in [4], in data set [5] and in [6] was inactive. Moreover, the result in data set [7] and in data set [8] was inactive.

Turning to `Cc1nn(-c2ccccc2)c(Oc2ccccc2)c1C=O`, the result in data set [1], in data set [2], in data set [3], in data set [4], in [5] and in data set [6] was inactive. For the same compound, the outcome in data set [7] and in [8] was inactive.

For `Cc1nn(-c2ccccc2)c(Oc2ccc(Br)cc2)c1/C=C1\SC(=S)N([C@@H](Cc2c[nH]c3ccccc23)C(=O)O)C1=O`, the Ratio in data set [9] came out at 64; in [10] it was 64; in [11], 64; in data set [12] it was 64; in data set [13], 4; in data set [14], 4. Moreover, the Ratio in data set [15] and in [16] was 4 in each case. The MIC in [17] is 1 µg/mL (≈ 1.52 µM); in data set [18] it was 1 µg/mL (≈ 1.52 µM); in [19], 1 µg/mL (≈ 1.52 µM); in data set [20] it was 1 µg/mL (≈ 1.52 µM); in data set [21], over 64 µg/mL; in data set [22], over 64 µg/mL. Also, the minimal inhibitory concentration (MIC) in data set [23] was over 64 µg/mL; in data set [24], 2 µg/mL (≈ 3.03 µM).

As to `Cc1nn(-c2ccccc2)c(Oc2ccc(Br)cc2)c1C=O`, the result in [1], in data set [2], in [3], in [4], in data set [5] and in [6] was inactive. Further, the result in data set [7] and in [8] was inactive.
